From ChEMBL document CHEMBL1134359, “Design, synthesis, and evaluation of a novel pyrrolobenzodiazepine DNA-interactive agent with highly efficient cross-linking ability and potent cytotoxicity” (J Med Chem, 2001)
pIC50: −log10 of the molar value.

Assays:
A2780cisR = assay: (§1) Ratio of IC50 against A2780cisR (cisplatin resistant) to the IC50 of parent; type: functional
carcinoma cell line = assay: (§2) Ratio of IC50 against human ovarian carcinoma cell line (CH1)cisR (cisplatin resistant) to the IC50 of parent; type: functional
Nucleic Acid [1] = assay: Concentration of compound required for 50% cross linking of plasmid pBR322 DNA was investigated using an assay involving linear double stranded DNA; type: functional
Summary of the method: (§3)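 pBR322 cut with HindIII, dephosphorylated, then 5'-end-labelled with [γ-32P]ATP by T4 kinase; about 10 ng per reaction. Drug at 0.001–10 μM in 25 mM triethanolamine/1 mM EDTA, pH 7.2, 37 °C, 2 h. Stopped, then ethanol-precipitated; strands separated in 30% DMSO at 90 °C for 2 min; run on neutral 0.8% agarose. Autoradiograph read by laser densitometry; XL50 is the dose giving 50% double-stranded (cross-linked) DNA.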

A2780 [2] = assay: Inhibition of cell growth in human ovarian carcinoma cell line (A2780) using the 96 hour continuous exposure sulforhodamine B (SRB) growth delay assay; type: functional, cell-based
Summary of the method: (§4)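 Human ovarian lines seeded in 96-well plates and left to attach overnight. Compounds dissolved in DMSO (20 mM stock), diluted in medium, added to quadruplicate wells at final 2.5 nM–100 μM; continuous exposure 96 h at 37 °C. Cells fixed in 10% TCA, stained with 0.4% SRB, dye taken up in 10 mM Tris, A540 read. IC50 taken relative to 8 untreated wells.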

CH1 [3] = assay: Inhibition of cell growth in human ovarian carcinoma cell line (CH1) was determined using the 96 hour continuous exposure sulforhodamine B (SRB) growth delay assay.; type: functional, cell-based; conditions: CH1, 96 h; summary of the method: as §4
CH1 [4] = assay: Inhibition of cell growth in human ovarian carcinoma cell line (CH1-cis-R,cisplatin resistant) using the 96 hour continuous exposure sulforhodamine B (SRB) growth delay assay; type: functional, cell-based; conditions: CH1cisR; summary of the method: as §4
SK-OV-3 = assay: Inhibition of cell growth in human ovarian carcinoma cell line(SKOV-3) using the 96 hour continuous exposure sulforhodamine B (SRB) growth delay assay; type: functional, cell-based; summary of the method: as §4
[5] = as §1; type: functional
[6] = as §2; type: functional
A2780 [7] = assay: Growth inhibition in human ovarian carcinoma cell line (A2780cisR,cisplatin-resistant) using the 96 hour exposure sulforhodamine B (SRB) growth delay assay; type: functional, cell-based; conditions: A2780, 96 h; summary of the method: as §4
K562 = assay: Inhibition of cell growth by 50% in human leukemia cell line (K562) was determined using microculture tetrazolium (MTT) assay.; type: functional, cell-based
Summary of the method: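 K562 human leukaemia cells given drug for 1 h; growth then measured by MTT assay; IC50 is the dose giving 50% growth inhibition versus drug-free controls.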

Nucleic Acid [8] = assay: The concentration of compound required for 50% cross linking of plasmid pBR322 DNA was investigated using an assay involving linear double stranded DNA; type: functional; summary of the method: as §3
A2780 [9] = assay: Inhibition of cell growth in human ovarian carcinoma cell line (A2780cisR,cisplatin-resistant)using the 96 hour continuous exposure sulforhodamine B (SRB) growth delay assay; type: functional, cell-based
Summary of the method: (§5)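 Cells seeded in growth medium and allowed to attach overnight, then given drug (20 mM DMSO stock diluted in medium) in quadruplicate wells at final 100 μM to 2.5 nM for 96 h at 37 °C. Fixed with 10% trichloroacetic acid on ice, stained 0.4% sulforhodamine B, dye solubilised in 10 mM Tris base, absorbance 540 nm; IC50 from concentration versus % absorbance against 8 untreated wells.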

CH1 [10] = assay: Inhibition of cell growth in human ovarian carcinoma cell line (CH1-cis-R,cisplatin resistant) using the 96 hour exposure sulforhodamine B (SRB) growth delay assay; type: functional, cell-based; summary of the method: as §5

CISPLATIN [listing 1 of 2 here] gave a Ratio (A2780cisR) of 32 and a Ratio (carcinoma cell line) of 6.1.

N[C@@H](Cc1ccc(N(CCCl)CCCl)cc1)C(=O)O gave an XL50 (Nucleic Acid [1]) of 20 µM.

In the case of C=C1C[C@H]2C(=O)Nc3cc(OCCCOc4cc5c(cc4OC)C(=O)N4CC(=C)C[C@H]4C(=O)N5)c(OC)cc3C(=O)N2C1, the pIC50 (A2780 [2]; Homo sapiens, A2780, 96 h) was 5.60, the pIC50 (CH1 [3]) was 6.24 and the pIC50 (CH1 [4]) was 5.54. The pIC50 (SK-OV-3; Homo sapiens, SK-OV-3, 96 h) was 4.55, the Ratio [5] was 4.4 and the Ratio [6] was 3.5. For the same molecule, the pIC50 (A2780 [7]) was 4.96.

C=C1C[C@H]2C=Nc3cc(OCCCOc4cc5c(cc4OC)C(=O)N4CC(=C)C[C@H]4C=N5)c(OC)cc3C(=O)N2C1 [SJG-136] gave a pIC50 (CH1 [3]) of 9.92, a pIC50 (CH1 [4]) of 9.22 and a pIC50 (K562) of 7.37. The pIC50 (SK-OV-3; Homo sapiens, SK-OV-3, 96 h) was 8.04, the XL50 (Nucleic Acid [8]) was 0.045 µM and the Ratio [5] was 1.1. For the same molecule, the Ratio [6] was 5.

Molecule COc1cc2c(cc1OCCCOc1cc3c(cc1OC)C(=O)N1CCC[C@H]1C=N3)N=C[C@@H]1CCCN1C2=O [DSB-120] has a pIC50 (CH1 [4]) of 7.66, a pIC50 (K562) of 6.60 and an XL50 (Nucleic Acid [8]) of 0.055 µM. The Ratio [5] was 29.2 and the Ratio [6] was 0.7.

With CISPLATIN [listing 2 of 2 here] the pIC50 (A2780 [9]) was 5.08, the pIC50 (A2780 [2]; a2780) was 6.58 and the pIC50 (CH1 [10]) was 5.96. For the same molecule, the pIC50 (SK-OV-3; sk-ov-3) was 4.98.
